Data: ChEMBL document CHEMBL1136715, “Modifications of the ethanolamine head in N-palmitoylethanolamine: synthesis and evaluation of new agents interfering with the metabolism of anandamide” (J Med Chem, 2003)

Assays:
Rattus norvegicus [1] = species on record: Rattus norvegicus; assay: Percent inhibition of AEA (N-arachidonoylethanolamine) metabolism in rat brain homogenates using [3H]anandamide as the labeled substrate.; assay type: functional; parameters: concentration or dose not given beside the values; settings: dose or concentration not given here
In short: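 Rat brain membranes with test compound or ethanol carrier and [3H]-AEA (2 μM final) in 10 mM Tris-HCl, 1 mM EDTA, 1% w/v fatty-acid-free BSA, pH 7.6, for 10 min at 37 °C. Ice plus chloroform/methanol (1:1) stopped the reaction, and the methanol/buffer phase was counted with quench correction. Blanks used water in place of homogenate. Values come from at least three experiments.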

[2] = biological target: Cannabinoid receptor 1 (Homo sapiens) (UniProt P21554); assay: Percent inhibition of specific binding of [3H]CP-55940 towards human cannabinoid receptor 1 from Chinese hamster ovary cell membranes at the concentration of 10 uM
Chain of Cannabinoid receptor 1 (Homo sapiens) (P21554 whole entry): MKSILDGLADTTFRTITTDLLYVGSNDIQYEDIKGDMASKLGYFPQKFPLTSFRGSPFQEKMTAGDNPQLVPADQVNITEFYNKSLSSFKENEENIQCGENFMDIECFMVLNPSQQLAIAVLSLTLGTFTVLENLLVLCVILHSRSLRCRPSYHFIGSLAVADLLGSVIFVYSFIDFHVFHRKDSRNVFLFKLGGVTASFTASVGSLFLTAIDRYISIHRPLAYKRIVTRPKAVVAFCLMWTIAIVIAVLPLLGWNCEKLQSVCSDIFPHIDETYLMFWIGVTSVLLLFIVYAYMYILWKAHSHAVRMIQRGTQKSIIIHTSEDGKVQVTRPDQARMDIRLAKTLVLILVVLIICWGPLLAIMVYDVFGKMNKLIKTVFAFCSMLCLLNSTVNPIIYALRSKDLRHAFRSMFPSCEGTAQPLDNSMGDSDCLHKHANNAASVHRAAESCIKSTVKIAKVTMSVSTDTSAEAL
In short: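 Membranes (40 μg) from CHO cells stably expressing human CB1 (grown in Ham's F12, 10% FBS, G418) were incubated with 1 nM [3H]-CP55,940 for 1 h at 30 °C in 50 mM Tris-HCl with MgCl2 and EDTA, pH 7.4, plus 50 μM PMSF. Nonspecific binding was defined with 10 μM HU-210. Filtration was on PEI-treated GF/B filters, followed by scintillation counting.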

[3] = biological target: Cannabinoid receptor 2 (Homo sapiens) (UniProt P34972); assay: Percent inhibition of specific binding of [3H]WIN-55212-2 towards human cannabinoid receptor 2 from Chinese hamster ovary cell membranes at the concentration of 10 uM
Chain of Cannabinoid receptor 2 (Homo sapiens) (P34972 whole entry): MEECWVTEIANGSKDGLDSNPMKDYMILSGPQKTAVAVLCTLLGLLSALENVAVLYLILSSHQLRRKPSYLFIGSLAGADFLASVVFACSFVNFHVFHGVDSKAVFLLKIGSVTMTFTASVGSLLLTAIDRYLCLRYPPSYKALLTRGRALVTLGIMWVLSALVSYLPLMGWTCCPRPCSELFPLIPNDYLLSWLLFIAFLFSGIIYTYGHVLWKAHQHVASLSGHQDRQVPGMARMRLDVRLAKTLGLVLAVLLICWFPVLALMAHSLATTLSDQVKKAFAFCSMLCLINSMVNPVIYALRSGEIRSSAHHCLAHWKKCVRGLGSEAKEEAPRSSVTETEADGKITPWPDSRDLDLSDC
In short: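 Membranes (40 μg) from human CB2-transfected CHO cells (Ham's F12, 10% FBS, G418) were incubated with 1 nM [3H]-WIN 55,212-2 for 1 h at 30 °C in 50 mM Tris-HCl/MgCl2/EDTA, pH 7.4, with 50 μM PMSF. Bound radioligand was collected on 0.5% PEI-pretreated GF/B filters and counted by liquid scintillation.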

Rattus norvegicus [4] = species on record: Rattus norvegicus; assay: Inhibition of AEA (N-arachidonoylethanolamine) metabolism using rat brain homogenates at pH 9 using [3H]anandamide as the labeled substrate; assay type: functional; settings: dose or concentration not given here
In short: (§1)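 Rat brain membranes (adult, minus cerebellum) were homogenized in 20 mM HEPES pH 7.0 with 1 mM MgCl2, washed, preincubated 15 min at 37 °C, and stored at -70 °C. Incubation was with [3H]-AEA (2 μM final) for 10 min at 37 °C at pH 6 or pH 9. Chloroform/methanol stopped the reaction, and [3H]-ethanolamine in the aqueous phase was counted. pI50 and maximal inhibition came from 3–5 experiments (three homogenate preparations) over 3–100 μM (seven concentrations).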

Rattus norvegicus [5] = species on record: Rattus norvegicus; assay: Inhibition of AEA (N-arachidonoylethanolamine) metabolism using rat brain homogenates at pH 6 using [3H]-anandamide as the labeled substrate; assay type: functional; settings: dose or concentration not given here; in short: as §1
Rattus norvegicus [6] = species on record: Rattus norvegicus; assay: Tested for percent inhibition of AEA (N-arachidonoylethanolamine) metabolism in rat brain homogenates using [3H]anandamide as the labeled substrate at 100 uM; assay type: functional
Rattus norvegicus [7] = species on record: Rattus norvegicus; assay: Inhibition of AEA (N-arachidonoylethanolamine) metabolism using rat brain homogenates at pH 6 and at the concentration of 50 uM using [3H]anandamide as the labeled substrate; assay type: functional

| SMILES | inhibition (Rattus norvegicus [1]) [%] | inhibition [2] [%] | inhibition [3] [%] | inhibition (Rattus norvegicus [4]) [%] | inhibition (Rattus norvegicus [5]) [%] | inhibition (Rattus norvegicus [6]) [%] | inhibition (Rattus norvegicus [7]) [%] |
| --- | --- | --- | --- | --- | --- | --- | --- |
| CCCCCCCCCCCCCCCC(=O)NC(C)(C)C | 0 | 24.6 | 2 | – | – | – | – |
| CCCCCCCCCCCCCCCC(=O)NCCO | 78 | – | – | 100 | 62 | – | – |
| CCCCCCCCCCCCCCCC(=O)NCc1ccc(OC)cc1 | – | 25.4 | 3.7 | – | – | 29 | – |
| CCCCCCCCCCCCCCCC(=O)NC(C)(C)CO | 0 | 15.7 | 6.7 | – | – | – | – |
| CCCCCCCCCCCCCCCC(=O)NC1CCCCC1 | – | – | – | – | – | 11 | – |
| CCCCCCCCCCCCCCCC(=O)NCC(=O)OC | 100 | 7.3 | 4.1 | 100 | 75 | – | – |
| CCCCCCCCCCCCCCCC(=O)NCCc1ccccc1 | – | 22.8 | 1.3 | – | – | 19 | – |
| CCCCCCCCCCCCCCCC(=O)N1CCOCC1 | – | 15.5 | 4.2 | – | – | 6 | – |
| CCCCCCCCCCCCCCCC(=O)NC | 100 | 2.5 | – | – | – | – | – |
| CCCCCCCCCCCCCCCC(=O)Nc1ccccc1C | 31 | 4.9 | 6.5 | – | – | – | – |
| CCCCCCCCCCCCCCCC(=O)NCCCC | 24 | 19.6 | 12.9 | – | – | – | – |
| CCCCCCCCCCCCCCCC(=O)NCCCO | 61 | 15 | 6.4 | 81 | 45 | – | – |
| CCCCCCCCCCCCCCCC(=O)NC(C)C | 61 | – | – | 39 | – | – | 4 |
| CCCCCCCCCCCCCCCC(=O)NCCCCl | 27 | 30.6 | 14.3 | – | – | – | – |
| CCCCCCCCCCCCCCCC(=O)Nc1ccc(Cl)cc1 | 11 | 11.1 | 7.4 | – | – | – | – |
| CCCCCCCCCCCCCCCC(=O)Nc1ccccc1O | – | 10.8 | 2.7 | – | – | 53 | – |
| CCCCCCCCCCCCCCCC(=O)Nc1cccc(O)c1 | – | 40.9 | 3.9 | – | – | 51 | – |
| CCCCCCCCCCCCCCCC(=O)Nc1ccc2ccccc2c1 | 28 | 0.7 | 0.1 | – | – | – | – |
| CCCCCCCCCCCCCCCC(=O)NCCC | 49 | 14.4 | 6.1 | – | – | – | – |

| SMILES | inhibition (Rattus norvegicus [1]) [%] | inhibition [2] [%] | inhibition [3] [%] | inhibition (Rattus norvegicus [4]) [%] | inhibition (Rattus norvegicus [5]) [%] | inhibition (Rattus norvegicus [6]) [%] | inhibition (Rattus norvegicus [7]) [%] |
| --- | --- | --- | --- | --- | --- | --- | --- |
| CCCCCCCCCCCCCCCC(=O)Nc1ccc(O)cc1 | – | 44.8 | 5 | – | – | 55 | – |
| CCCCCCCCCCCCCCCC(=O)N(CC)CC | – | 3.3 | 2.7 | – | – | 2 | – |
| CCCCCCCCCCCCCCCC(=O)NC1CCCC1 | – | 27.1 | 9.5 | – | – | 43 | – |
| CCCCCCCCCCCCCCCC(=O)Nc1ccc(C)cc1 | – | 2.8 | 6.5 | – | – | 0 | – |
| CCCCCCCCCCCCCCCC(=O)NC1CC1 | 57 | 12.8 | 16.3 | – | – | – | – |
| CCCCCCCCCCCCCCCC(=O)NCCBr | 41 | 35.8 | 15.1 | – | – | – | – |
| CCCCCCCCCCCCCCCC(=O)NCC(C)C | 6 | 18.5 | 8.9 | – | – | – | – |
| CCCCCCCCCCCCCCCC(=O)N(C)C | – | 0.3 | 6.4 | – | – | 30 | – |
| C=CCNC(=O)CCCCCCCCCCCCCCC | 67 | 13.3 | 7.8 | – | – | – | – |
| CCCCCCCCCCCCCCCC(=O)NCCCl | 48 | 25.2 | 13.5 | – | – | – | – |
| CCCCCCCCCCCCCCCC(=O)NCc1ccc(C)cc1 | 100 | 4.8 | 0.7 | – | – | – | – |
| CCCCCCCCCCCCCCCC(=O)NCC | 72 | 2.8 | 10 | – | – | – | – |
| CCCCCCCCCCCCCCCC(=O)Nc1ccccc1 | 18 | 2.8 | 0.5 | – | – | – | – |
| CCCCCCCCCCCCCCCNC(=O)COC(C)=O | 87 | 16 | 6 | – | – | – | – |
| CCCCCCCCCCCCCCCC(=O)NC(c1ccccc1)c1ccccc1 | – | 2.2 | 1.1 | – | – | 0 | – |
| CCCCCCCCCCCCCCCC(=O)NCCF | – | 8.2 | 3.9 | – | – | 6 | – |
| CCCCCCCCCCCCCCCC(N)=O | 51 | 11.7 | 12.9 | – | – | – | – |
| CCCCCCCCCCCCCCCC(=O)NOC | 46 | 18.1 | 5.2 | – | – | – | – |
